Data published in ChEMBL document CHEMBL3739286, “Betulinic acid derived hydroxamates and betulin derived carbamates are interesting scaffolds for the synthesis of novel cytotoxic compounds” (Eur J Med Chem, 2015).

Key:
[1] = Cytotoxicity against human 518A2 cells after 96 hrs by SRB assay; type: functional, cell-based; details: Homo sapiens, 518A2, 96 h; read-out: EC50
Procedure, shortened: (§1)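 Photometric sulforhodamine B read-out of antiproliferative effect after 96 h of continuous treatment; EC₅₀ values in µM, averaged from three independent experiments each run in triplicate; the assay cut-off is EC₅₀ > 30 µM. Human tumour lines are tested alongside nonmalignant mouse NIH 3T3 fibroblasts.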

A2780 = test: Cytotoxicity against human A2780 cells after 96 hrs by SRB assay; type: functional, cell-based; details: Homo sapiens, A2780, 96 h; read-out: EC50; procedure, shortened: as §1
A549 = test: Cytotoxicity against human A549 cells after 96 hrs by SRB assay; type: functional, cell-based; details: Homo sapiens, A549, 96 h; read-out: EC50; procedure, shortened: as §1
MCF7 = test: Cytotoxicity against human MCF7 cells after 96 hrs by SRB assay; type: functional, cell-based; details: Homo sapiens, MCF7, 96 h; read-out: EC50; procedure, shortened: as §1
[2] = Cytotoxicity against mouse NIH/3T3 cells after 96 hrs by SRB assay; type: cell-based, NIH3T3; details: Mus musculus, NIH3T3, 96 h; read-out: EC50; procedure, shortened: as §1
HT-29 = test: Cytotoxicity against human HT-29 cells after 96 hrs by SRB assay; type: functional, cell-based; details: HT-29, 96 h; procedure, shortened: as §1
HeLa = test: Cytotoxicity against human HeLa cells after 96 hrs by SRB assay; type: functional, cell-based; procedure, shortened: as §1

Row | Structure (SMILES) | EC50 [1] [µM] | EC50 (A2780) [µM] | EC50 (A549) [µM] | EC50 (MCF7) [µM] | EC50 [2] [µM] | EC50 (HT-29) [µM] | EC50 (HeLa) [µM]
1 | C=C(C)[C@@H]1CC[C@]2(C(=O)NCc3ccccc3)CC[C@]3(C)[C@H](CC[C@@H]4[C@@]5(C)CCC(=O)C(C)(C)[C@@H]5CC[C@]43C)[C@@H]12 | > 30 | 7.4 | > 30 | > 30 | > 30 | > 30 | > 30
2 | C=C(C)[C@@H]1CC[C@]2(COC(=O)NCCCC)CC[C@]3(C)[C@H](CC[C@@H]4[C@@]5(C)CC[C@H](OC(C)=O)C(C)(C)[C@@H]5CC[C@]43C)[C@@H]12 | > 30 | > 30 | > 30 | > 30 | > 30 | > 30 | > 30
3 | C=C(C)[C@@H]1CC[C@]2(COC(=O)NCCCC)CC[C@]3(C)[C@H](CC[C@@H]4[C@@]5(C)CC[C@H](O)C(C)(C)[C@@H]5CC[C@]43C)[C@@H]12 | 8 | 7 | 8.6 | 12.5 | 5.7 | 7.5 | 10.1
4 | C=C(C)[C@@H]1CC[C@]2(C(=O)NCc3ccccc3)CC[C@]3(C)[C@H](CC[C@@H]4[C@@]5(C)CC[C@H](OC(C)=O)C(C)(C)[C@@H]5CC[C@]43C)[C@@H]12 | 6.2 | 6.2 | 10.3 | > 30 | > 30 | > 30 | 16.9
5 | C=C(C)[C@@H]1CC[C@]2(COC(=O)NCCCCCC)CC[C@]3(C)[C@H](CC[C@@H]4[C@@]5(C)CCC(=O)C(C)(C)[C@@H]5CC[C@]43C)[C@@H]12 | > 30 | > 30 | > 30 | > 30 | > 30 | > 30 | > 30
6 | C=C(C)[C@@H]1CC[C@]2(COC(=O)NCC)CC[C@]3(C)[C@H](CC[C@@H]4[C@@]5(C)CC[C@H](OC(C)=O)C(C)(C)[C@@H]5CC[C@]43C)[C@@H]12 | 10.2 | 11.1 | 14.1 | 20.4 | > 30 | > 30 | 17
7 | C=C(C)[C@@H]1CC[C@]2(COC(=O)NCC)CC[C@]3(C)[C@H](CC[C@@H]4[C@@]5(C)CC[C@H](O)C(C)(C)[C@@H]5CC[C@]43C)[C@@H]12 | 12.5 | 4.6 | 12 | 12.1 | 8.8 | > 30 | > 30
8 | C=C(C)[C@@H]1CC[C@]2(COC(=O)NCCC)CC[C@]3(C)[C@H](CC[C@@H]4[C@@]5(C)CC[C@H](OC(=O)NCCC)C(C)(C)[C@@H]5CC[C@]43C)[C@@H]12 | > 30 | 19.4 | > 30 | > 30 | > 30 | > 30 | > 30
9 | C=C(C)[C@@H]1CC[C@]2(COC(=O)NCCCCCC)CC[C@]3(C)[C@H](CC[C@@H]4[C@@]5(C)CC[C@H](OC(C)=O)C(C)(C)[C@@H]5CC[C@]43C)[C@@H]12 | > 30 | > 30 | > 30 | > 30 | > 30 | > 30 | > 30
10 | C=C(C)[C@@H]1CC[C@]2(COC(=O)NCCCC)CC[C@]3(C)[C@H](CC[C@@H]4[C@@]5(C)CCC(=O)C(C)(C)[C@@H]5CC[C@]43C)[C@@H]12 | > 30 | > 30 | > 30 | > 30 | > 30 | > 30 | > 30
11 | C=C(C)[C@@H]1CC[C@]2(C(N)=O)CC[C@]3(C)[C@H](CC[C@@H]4[C@@]5(C)CCC(=O)C(C)(C)[C@@H]5CC[C@]43C)[C@@H]12 | 21.5 | 15.6 | 14.7 | 10.3 | 17.7 | 17.9 | 22.9
12 | C=C(C)[C@@H]1CC[C@]2(COC(=O)NCCCCCC)CC[C@]3(C)[C@H](CC[C@@H]4[C@@]5(C)CC[C@H](OC(=O)NCCCCCC)C(C)(C)[C@@H]5CC[C@]43C)[C@@H]12 | > 30 | > 30 | > 30 | > 30 | > 30 | > 30 | > 30
13 | C=C(C)[C@@H]1CC[C@]2(COC(=O)NCC)CC[C@]3(C)[C@H](CC[C@@H]4[C@@]5(C)CCC(=O)C(C)(C)[C@@H]5CC[C@]43C)[C@@H]12 | 16.6 | 8.3 | 20.3 | 19.7 | 4.6 | 11.5 | 13.4
14 | C=C(C)[C@@H]1CC[C@]2(COC(=O)NCCC)CC[C@]3(C)[C@H](CC[C@@H]4[C@@]5(C)CC[C@H](O)C(C)(C)[C@@H]5CC[C@]43C)[C@@H]12 | 15.9 | 10.6 | 14.2 | 15.5 | 7.3 | 16.3 | 9.4
15 | C=C(C)[C@@H]1CC[C@]2(COC(=O)NCCC)CC[C@]3(C)[C@H](CC[C@@H]4[C@@]5(C)CCC(=O)C(C)(C)[C@@H]5CC[C@]43C)[C@@H]12 | > 30 | > 30 | > 30 | > 30 | > 30 | > 30 | > 30
16 | C=C(C)[C@@H]1CC[C@]2(COC(=O)Nc3ccccc3)CC[C@]3(C)[C@H](CC[C@@H]4[C@@]5(C)CC[C@H](OC(C)=O)C(C)(C)[C@@H]5CC[C@]43C)[C@@H]12 | > 30 | > 30 | > 30 | > 30 | > 30 | > 30 | > 30
17 | C=C(C)[C@@H]1CC[C@]2(COC(=O)NCCCC)CC[C@]3(C)[C@H](CC[C@@H]4[C@@]5(C)CC[C@H](OC(=O)NCCCC)C(C)(C)[C@@H]5CC[C@]43C)[C@@H]12 | > 30 | > 30 | > 30 | > 30 | > 30 | > 30 | > 30
18 | C=C(C)[C@@H]1CC[C@]2(COC(=O)NCC)CC[C@]3(C)[C@H](CC[C@@H]4[C@@]5(C)CC[C@H](OC(=O)NCC)C(C)(C)[C@@H]5CC[C@]43C)[C@@H]12 [BIS(ETHYLCARBAMATE)BETULIN] | 12.6 | 5.8 | 10.7 | 23.3 | > 30 | 8.3 | 17.8
19 | C=C(C)[C@@H]1CC[C@]2(COC(=O)NCCC)CC[C@]3(C)[C@H](CC[C@@H]4[C@@]5(C)CC[C@H](OC(C)=O)C(C)(C)[C@@H]5CC[C@]43C)[C@@H]12 | > 30 | > 30 | > 30 | > 30 | > 30 | > 30 | > 30
20 | C=C(C)[C@@H]1CC[C@]2(COC(=O)Nc3ccccc3)CC[C@]3(C)[C@H](CC[C@@H]4[C@@]5(C)CCC(=O)C(C)(C)[C@@H]5CC[C@]43C)[C@@H]12 | > 30 | > 30 | > 30 | > 30 | > 30 | > 30 | > 30
21 | C=C(C)[C@@H]1CC[C@]2(COC(=O)NCCCCCC)CC[C@]3(C)[C@H](CC[C@@H]4[C@@]5(C)CC[C@H](O)C(C)(C)[C@@H]5CC[C@]43C)[C@@H]12 | 5.5 | 7.7 | 12.7 | > 30 | > 30 | > 30 | 7.4
22 | C=C(C)[C@@H]1CC[C@]2(C(N)=O)CC[C@]3(C)[C@H](CC[C@@H]4[C@@]5(C)CC[C@H](O)C(C)(C)[C@@H]5CC[C@]43C)[C@@H]12 | 9.9 | 15.7 | 8.2 | 10.7 | 10.7 | 10.2 | 11.2
